This passage reports IC50, Activity and inhibition of growth results from ChEMBL document CHEMBL1949626, “Ultrasound-assisted bismuth nitrate-induced green synthesis of novel pyrrole derivatives and their biological evaluation as anticancer agents” (Eur J Med Chem, 2012).

The subject of one series is HeLa. The series is described as follows: Cytotoxicity against human HeLa cells after 48 hrs by sulforhodamine B assay. The format is functional, cell-based. The procedure, abridged: (§1)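 Cells seeded at 5000/well, incubated overnight at 37 °C, then exposed 48 h to 0.1 µM-100 µM compound from DMSO stock (final DMSO ≤0.25%); 0.25% DMSO vehicle and 10 μM doxorubicin controls. Fixed, stained with sulforhodamine B, absorbance normalized to untreated cells; 4-parameter logistic fit gives IC50, mean ± SD of two independent assays.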

Another series concerns HT-29. The series is described as follows: Cytotoxicity against human HT-29 cells after 48 hrs by sulforhodamine B assay. The format is functional, cell-based. As to conditions: HT-29, 48 h. In short, it runs like this:
as §1

The test system of series [1] is HepG2. The series is described as follows: Cytotoxicity against human HepG2 cells after 48 hrs by sulforhodamine B assay. The conditions noted are these: HepG2, 48 h. The format is functional, cell-based. In short, it runs like this: as §1
Series [2] in a line: Cytotoxicity against mouse Hepa1-6 cells after 48 hrs by sulforhodamine B assay. As to conditions: Hepa1-6, 48 h.
The subject of a further series is Caco-2. Briefly: Cytotoxicity against human Caco2 cells after 48 hrs by sulforhodamine B assay. The format is functional, cell-based. The conditions noted are these: Caco-2, 48 h. In short, it runs like this:
as §1

A further series deals with NIH3T3. Briefly: Cytotoxicity against […] cells after 48 hrs by sulforhodamine B assay. The conditions noted are these: Mus musculus, NIH3T3, 48 h. The format is functional, cell-based. In short, it runs like this:
as §1

Series [3] in a line: Cytotoxicity against mouse Hepa1-6 cells at 50 uM after 48 hrs by sulforhodamine B assay.
In series [4] the test system is HepG2. Briefly: Cytotoxicity against human HepG2 cells at 2 times IC50 after 24 hrs by sulforhodamine B assay. The format is functional. The procedure, abridged:
(§2)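 HepG2 seeded at 5000 cells/well and treated at twice each compound's calculated IC50 for 24, 48 or 72 h. Cells fixed and viability read by SRB absorbance, normalized to untreated. Three independent experiments run in duplicate; mean ± SD.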

In a further series the test system is Hepatocyte. Briefly: Cytotoxicity against CD1 mouse hepatocytes at 10 uM after 48 hrs by MTS assay. The format is cell-based. In short, it runs like this:
(§3)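 Fresh CD-1 mouse hepatocytes (Williams' E medium) or Hepa1-6 (DMEM, 10% FBS), plated, incubated overnight at 37 °C; media refreshed, then 0.5, 2.5, 5 and 10 μM compound for 48 h. MTS reagent added for 4 h at 37 °C, 5% CO2; A490 normalized to untreated cells. Two independent experiments in duplicate, mean ± SD.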

For series [5], the system named is HepG2. The series is described as follows: Induction of apoptosis in human HepG2 cells assessed as increase in DNA fragmentation by TUNEL assay. Format: functional, cell-based.
The subject of series [6] is HepG2. The series is described as follows: Inhibition of anchorage-independent growth of human HepG2 cells at 12.5 uM after 7 days by soft agar colony formation assay. As to conditions: HepG2, 168 h, read-out: GI. The format is functional. In short, it runs like this:
(§4)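 HepG2 at 5000 cells/well in top soft agar, exposed to compound for 7 days with compound and fresh medium replaced once on day 4. Agar solubilized on day 7 and cells quantified by fluorescence (485–520 nm filters). Duplicate wells per dose, SD shown.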

Series [7] has as its system HepG2. Briefly: Induction of apoptosis in human HepG2 cells assessed as increase in caspase3/7 activity. Format: functional, cell-based.
Series [8] relates to HepG2. The series is described as follows: Cytotoxicity against human HepG2 cells at 2 times IC50 after 48 hrs by sulforhodamine B assay. Format: functional. In short, it runs like this: as §2
Series [9] concerns Hepa1-6. The series is described as follows: Cytotoxicity against mouse Hepa1-6 cells at 2.5 to 5 uM after 48 hrs by MTS assay.
The test system of series [10] is HepG2. Briefly: Cytotoxicity against human HepG2 cells at 2 times IC50 after 72 hrs by sulforhodamine B assay. Format: functional. The procedure, abridged:
as §2

Series [11] has as its system HepG2. The series is described as follows: Inhibition of anchorage-independent growth of human HepG2 cells at 25 uM after 7 days by soft agar colony formation assay. The format is functional. The conditions noted are these: HepG2, 168 h, read-out: GI. In short, it runs like this:
as §4

Series [12] deals with Hepa1-6. The series is described as follows: Cytotoxicity against […] cells at 2.5 to 5 uM after 48 hrs by MTS assay. The format is functional, cell-based. In short, it runs like this: as §3
Series [13] can be described thus: Cytotoxicity against […] cells after 48 hrs by sulforhodamine B assay. The format is functional, cell-based. As to conditions: Hepa1-6, 48 h. In short, it runs like this:
as §1

pIC50: −log10 of the molar value. Activity calls are given as the source filed them. The calls are words filed in the database; no cut-off is given here. Where only a bound is given, the exact number is not on record here.

As for `c1ccc2c(c1)ccc1c3ccccc3c(-n3cccc3)cc21`, the pIC50 in the series on HeLa was less than 4.30; in the series with HT-29, less than 4.30; in the series with HepG2 [1], less than 4.30; in series [2], 6.15; in the series with Caco-2, less than 4.30; in the series on NIH3T3, less than 4.30. In series [3], this compound came in with an Activity of 50%.

For `c1ccn(C23CC4CC(CC(C4)C2)C3)c1`, the pIC50 is 4.89 in the series on HeLa; 4.92 with HT-29; 4.41 with HepG2 [1]; 4.70 in series [2]; less than 4.30 in the series with Caco-2; 4.62 in the series on NIH3T3.

As for `c1cnc2c(c1)cc(-n1cccc1)c1cccnc12`, the negative-log IC50 (pIC50) was 4.55 in the series with HeLa; 5.38 in the series with HT-29; 5.52 in the series on HepG2 [1]; 5.47 in [2]; 5.72 with NIH3T3. For the same compound, the Activity with HepG2 [4] is reported as 20%; in the series with Hepatocyte, “Non-toxic”; with HepG2 [8] it was more than 50%; in the series on HepG2 [10], more than 50%. The result in the series on HepG2 [5] and in the series with HepG2 [7] was inactive. Also, the inhibition of growth at 12.5 µM in the series with HepG2 [6] is more than 80%. Also, in the series with Hepa1-6 [9], the outcome was Active. Further, the inhibition of growth at 25 µM in the series on HepG2 [11] was more than 60%.

Consider `c1cc2ccc3ccc(-n4cccc4)c4ccc(c1)c2c34`, for which the pIC50 in the series on HeLa is 4.75; in the series with HT-29, 4.61; in the series on HepG2 [1], less than 4.30; in the series with Caco-2, less than 4.30.

Consider `c1ccc2c(c1)ccc1cc(-n3cccc3)ccc12`, for which the pIC50 is less than 4.30 in the series with HeLa; less than 4.30 in the series on HT-29; 4.87 with HepG2 [1]; less than 4.30 in the series on Caco-2; 5.68 in the series with NIH3T3; 5.41 in series [13]. In addition, the Activity is 20% in the series on HepG2 [4], “Non-toxic” with Hepatocyte, more than 50% with HepG2 [8] and more than 50% in the series on HepG2 [10]. The result in the series with HepG2 [5] and with HepG2 [7] was inactive. Further, the inhibition of growth at 12.5 µM with HepG2 [6] was more than 80%. Besides, in the series with Hepa1-6 [12], the outcome was Active. In the series with HepG2 [11], the inhibition of growth at 25 µM is more than 60%.
